Experimental data taken from ChEMBL document CHEMBL2412984, “Indole derivatives as dual-effective agents for the treatment of neurodegenerative diseases: synthesis, biological evaluation, and molecular modeling studies” (Bioorg Med Chem, 2013).
pIC50: −log10 of the molar value. Calls of active or inactive are those of the source. No cut-off for these calls is given here.

What was measured:
[1] = Antioxidant activity assessed as inhibition of ABTS free radical generation at 17 uM after 20 mins by UV spectrophotometric analysis relative to control; type: functional
How it was run: (§1)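 ABTS radical cation formed by mixing ABTS diammonium salt (96 mg) and potassium persulfate (33 mg) in 25 mL 0.1 M phosphate buffer pH 7.0, then left in the dark at room temperature for 16 h before use. Samples made fresh as 2 mM stocks in methanol/phosphate buffer 1:1 and assayed in triplicate. Absorbance read at 734 nm; %I = (A_blank − A_sample)/A_blank.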

[2] = Antioxidant activity assessed as inhibition of ABTS free radical generation after 20 mins by UV spectrophotometric analysis relative to control; type: functional; how it was run: as §1
[3] = molecular target: Glutamate receptor ionotropic, NMDA 2B (Rattus norvegicus, UniProt Q00960); test: Displacement of [3H]-ifenprodil from Wistar rat cerebral cortex GluN2B after 120 mins; type: tissue-based
How it was run: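 Membranes from cerebral cortices of male Wistar-derived rats (175 g) prepared in Tris–HCl pH 7.4. A 5 mg aliquot was incubated with 2 nM [3H]ifenprodil plus 5 μM GBR-12909, which blocks non-polyamine-sensitive sites, for 120 min at 4 °C. Nonspecific binding defined with 10 μM ifenprodil. Membranes filtered, washed and counted. Three test concentrations run in duplicate.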

[4] = Antioxidant activity assessed as inhibition of ABTS free radical generation at 33 uM after 20 mins by UV spectrophotometric analysis relative to control; type: functional
How it was run: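 ABTS radical cation was generated from ABTS diammonium salt and potassium persulfate in 0.1 M phosphate buffer, pH 7.0, and left in the dark at room temperature for 16 h before use. Sample stocks (2 mM) were freshly prepared in methanol/phosphate buffer 1:1 and tested in triplicate. Absorbance was read at 734 nm, with inhibition calculated as %I = (A_blank − A_sample)/A_blank.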

Chain of Glutamate receptor ionotropic, NMDA 2B (Q00960 whole entry): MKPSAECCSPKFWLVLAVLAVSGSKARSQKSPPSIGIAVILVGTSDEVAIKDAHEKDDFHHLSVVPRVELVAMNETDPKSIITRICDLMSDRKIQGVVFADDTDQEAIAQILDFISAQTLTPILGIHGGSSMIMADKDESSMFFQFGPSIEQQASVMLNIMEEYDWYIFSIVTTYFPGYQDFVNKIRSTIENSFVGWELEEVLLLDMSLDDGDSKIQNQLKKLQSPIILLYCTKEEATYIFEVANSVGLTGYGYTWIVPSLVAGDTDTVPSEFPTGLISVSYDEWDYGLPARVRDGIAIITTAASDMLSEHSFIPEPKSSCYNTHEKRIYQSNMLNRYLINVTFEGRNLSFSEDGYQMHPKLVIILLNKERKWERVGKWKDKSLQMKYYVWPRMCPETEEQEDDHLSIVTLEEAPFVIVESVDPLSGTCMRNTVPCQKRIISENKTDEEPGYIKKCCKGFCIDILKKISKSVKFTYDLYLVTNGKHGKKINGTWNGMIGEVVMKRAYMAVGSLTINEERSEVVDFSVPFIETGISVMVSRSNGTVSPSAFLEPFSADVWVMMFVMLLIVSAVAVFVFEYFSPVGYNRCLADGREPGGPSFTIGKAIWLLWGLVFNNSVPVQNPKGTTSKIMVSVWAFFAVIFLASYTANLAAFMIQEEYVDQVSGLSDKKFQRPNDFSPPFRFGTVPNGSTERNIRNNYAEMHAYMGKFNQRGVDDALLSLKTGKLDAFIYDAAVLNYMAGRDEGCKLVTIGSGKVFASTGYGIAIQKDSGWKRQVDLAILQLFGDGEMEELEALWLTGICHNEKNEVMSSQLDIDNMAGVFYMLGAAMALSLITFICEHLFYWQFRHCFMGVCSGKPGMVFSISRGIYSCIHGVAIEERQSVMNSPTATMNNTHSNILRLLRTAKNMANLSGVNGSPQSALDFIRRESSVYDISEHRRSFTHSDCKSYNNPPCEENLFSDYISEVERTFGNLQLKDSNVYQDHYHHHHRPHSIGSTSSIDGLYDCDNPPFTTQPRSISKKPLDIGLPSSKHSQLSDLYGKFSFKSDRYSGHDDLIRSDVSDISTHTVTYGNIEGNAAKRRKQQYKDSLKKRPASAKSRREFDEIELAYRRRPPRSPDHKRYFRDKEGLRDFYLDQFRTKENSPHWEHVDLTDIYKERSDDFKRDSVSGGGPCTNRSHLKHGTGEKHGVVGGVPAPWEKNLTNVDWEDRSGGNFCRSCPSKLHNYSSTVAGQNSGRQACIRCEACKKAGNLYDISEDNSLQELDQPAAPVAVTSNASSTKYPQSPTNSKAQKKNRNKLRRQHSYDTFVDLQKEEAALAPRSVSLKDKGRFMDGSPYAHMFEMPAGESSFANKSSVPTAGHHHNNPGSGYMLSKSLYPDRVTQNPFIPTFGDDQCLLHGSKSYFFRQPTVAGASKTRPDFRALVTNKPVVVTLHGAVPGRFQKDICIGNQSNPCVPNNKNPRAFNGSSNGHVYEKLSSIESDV

Row | Structure (SMILES) | inhibition [1] | inhibition [2] | pIC50 [3] | inhibition [4]
1 | O=C(CN1CCC(Cc2ccccc2)CC1)c1c[nH]c2ccc(O)cc12 | > 92.1% | Dose-dependent effect |  | 
2 | O=C(CN1CCC(Cc2ccccc2)CC1)c1c[nH]c2cc(O)ccc12 | > 93.9% | Dose-dependent effect |  | 
3 | O=C(NC1CCN(CC(=O)c2c[nH]c3ccc(O)cc23)CC1)c1ccc(O)c(O)c1 | > 94.1% | Dose-dependent effect | 6.18 | 
4 | O=C(C(=O)N1CCC(Cc2ccccc2)CC1)c1c[nH]c2cc(O)ccc12 | 70.7% | Dose-dependent effect |  | 
5 | O=C(O)c1cc(O)c(O)c(O)c1 | > 94.1% |  |  | 
6 | c1ccc2[nH]ccc2c1 | inactive |  |  | 25%
7 | COc1ccc2[nH]ccc2c1 | inactive |  |  | 47.6%
8 | O=C(C(=O)N1CCC(Cc2ccccc2)CC1)c1c[nH]c2ccc(O)cc12 | 80.1% | Dose-dependent effect |  | 
9 | O=C(O)/C=C/c1ccc(O)c(O)c1 | 71.5% |  |  | 
